# What was measured:
# COLO 205 [1] = assay: Growth inhibition of human COLO205 cells after 48 hrs by sulforhodamine B assay; type: functional, cell-based; conditions: COLO 205, 48 h
# Summary of the method: (§1)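 Cells kept in RPMI-1640 with 10% FBS, penicillin and streptomycin; trypan blue viability check beforehand. Seeded at 1 × 10^4 cells/well, 24 h at 37 °C, 5% CO2, then treated in quadruplicate for 48 h. Compounds diluted in medium with 50 µg/ml gentamycin; single test level 100 µM. TCA fixation at 4 °C for 1 h, SRB stain, Tris pH 10.5 solubilization, OD 540 nm. IC50 taken as the mean from dose-response curves.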
# OVCAR-5 (human) [2] = assay: Growth inhibition of human OVCAR-5 cells after 48 hrs by sulforhodamine B assay; conditions: OVCAR-5, 48 h
# A549 [3] = assay: Growth inhibition of human A549 cells at 100 uM after 48 hrs by sulforhodamine B assay; type: functional; conditions: A549, 48 h, read-out: GI; summary of the method: as §1
# HEp-2 [4] = assay: Growth inhibition of human Hep2 cells at 100 uM after 48 hrs by sulforhodamine B assay; type: functional; conditions: HEp-2, 48 h, read-out: GI; summary of the method: as §1
# HEp-2 [5] = assay: Growth inhibition of human Hep2 cells after 48 hrs by sulforhodamine B assay; type: functional, cell-based; conditions: HEp-2, 48 h; summary of the method: as §1
# PC-3 [6] = assay: Growth inhibition of human PC3 cells after 48 hrs by sulforhodamine B assay; type: functional, cell-based; conditions: PC-3, 48 h; summary of the method: as §1
# OVCAR-5 (human) [7] = assay: Growth inhibition of human OVCAR-5 cells at 100 uM after 48 hrs by sulforhodamine B assay; conditions: OVCAR-5, 48 h, read-out: GI
# PC-3 [8] = assay: Growth inhibition of human PC3 cells at 100 uM after 48 hrs by sulforhodamine B assay; type: functional; conditions: PC-3, 48 h, read-out: GI; summary of the method: as §1
# IMR-32 [9] = assay: Growth inhibition of human IMR32 cells after 48 hrs by sulforhodamine B assay; type: functional, cell-based; conditions: IMR-32, 48 h; summary of the method: as §1
# IMR-32 [10] = assay: Growth inhibition of human IMR32 cells at 100 uM after 48 hrs by sulforhodamine B assay; type: functional; conditions: IMR-32, 48 h, read-out: GI; summary of the method: as §1
# COLO 205 [11] = assay: Growth inhibition of human COLO205 cells at 100 uM after 48 hrs by sulforhodamine B assay; type: functional; conditions: COLO 205, 48 h, read-out: GI; summary of the method: as §1
# A549 [12] = assay: Growth inhibition of human A549 cells after 48 hrs by sulforhodamine B assay; type: functional, cell-based; conditions: A549, 48 h; summary of the method: as §1
SMILES,IC50 (COLO 205 [1]) [µM],IC50 (OVCAR-5 (human) [2]) [µM],inhibition of growth at 100 µM (A549 [3]) [%],inhibition of growth at 100 µM (HEp-2 [4]) [%],IC50 (HEp-2 [5]) [µM],IC50 (PC-3 [6]) [µM],inhibition of growth at 100 µM (OVCAR-5 (human) [7]) [%],inhibition of growth at 100 µM (PC-3 [8]) [%],IC50 (IMR-32 [9]) [µM],inhibition of growth at 100 µM (IMR-32 [10]) [%],inhibition of growth at 100 µM (COLO 205 [11]) [%],IC50 (A549 [12]) [µM]
O=c1c(C2N=C(c3ccccc3)SS2)coc2ccccc12 (centres undefined),> 100,> 100,42,48,> 100,> 100,11,23,16.5,82,18,> 100
O=c1c(C(=S)Nc2ccccc2)coc2cc(Cl)c(Cl)cc12,> 100,> 100,3,4,> 100,95.4,2,16,89.9,18,16,71.2
Cc1ccc2occ(C3N=C(c4ccccc4)SS3)c(=O)c2c1 (centres undefined),> 100,93.7,67,43,> 100,> 100,54,40,70.7,53,32,66.5
O=c1c(C2N=C(c3ccccc3)SS2)coc2ccc(F)cc12 (centres undefined),> 100,> 100,55,51,98.6,> 100,27,32,14.6,75,37,91.1
O=c1c(C2N=C(c3ccccc3)SS2)coc2cc(Cl)c(F)cc12 (centres undefined),> 100,61.7,57,52,97.6,56.9,75,76,56.8,80,45,93.5
O=c1c(C(=S)Nc2ccccc2)coc2ccccc12,72.6,86.4,79,32,> 100,60.6,58,63,95.8,53,71,52.8
O=c1c(C(=S)Nc2ccccc2)coc2ccc(F)cc12,> 100,> 100,70,32,> 100,> 100,49,45,89.8,59,26,71.9
